Results taken from PMC10448692 (ACS Omega, 2023).

How the values were obtained:
[1] = tested on: DNA (PDB ID: 1BNA); settings: reported docking; cited from earlier work
[2] = Lipophilicity by shake flask, n-octanol/water partition; assay type: physicochemical; settings: room temperature
Procedure, shortened: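 Shake-flask method. Each compound was added separately to n-octanol and to double-distilled water and shaken 24 h at room temperature to saturate each phase. Undissolved solid was removed by centrifugation or filtration, and the saturated solution was evaporated to dryness. Residue weight gave solubility, from which logS and logP were computed.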

Compound | docking energy with DNA [1] | experimental logP [2] | experimental logP ([2]; listed as Gly)
O=C(O)CNC1CCCCC1 [CHgly, cyclohexyl glycine] | -5.71 kcal/mol | – | –
NCC(=O)O [gly, Glycine] | – | −2.7 | –2.76
